What was measured:
GL261 cells [1] = assay: Intracellular ROS generation, DCFH-DA; type: cell-based, mouse; conditions: GL261, 5 μmol/L 24 h, n = 3
Procedure, shortened: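 GL261 cells were treated 24 h at 5 μmol/L, then loaded with DCFH-DA for 30 min before irradiation (40 mW, 500 s) or no irradiation. Intracellular DCF fluorescence was the read-out. n = 3.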

GL261 tumor [2] = assay: Immune cell analysis of tumor tissues, flow cytometry; type: in vivo, C57BL/6 mice; conditions: for apoptosis rate of T cells within tumor tissues vs saline group: CD8+Annexin V+, +L groups
Procedure, shortened: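 Female C57BL/6 mice (6 weeks) bore left-flank tumours from 5 × 10^6 subcutaneous GL261 cells. Treatment was i.v. at 3 mg/kg VPF equivalent; +L groups received 671 nm laser, 100 mW, 15 min, 3 h post-injection. On Day 3, tumours were enzymatically dissociated, Fc-blocked 5 min and antibody-stained 45 min. Flow cytometry gated CD45+CD3+CD8+ cytotoxic T cells and CD8+Annexin V+ damaged T cells. n = 5.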

[3] = Brain accumulation in orthotopic GBM model, NIRF imaging; type: in vivo, BALB/c-nu mice; conditions: for time of peak accumulation in brain: orthotopic GL261, i.v., NIRF imaging
Procedure, shortened: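 Orthotopic model: 1 × 10^5 GL261 cells in saline were injected stereotactically into the brains of BALB/c-nu mice (2.0 mm lateral, 0.5 mm anterior to bregma, 3.0 mm depth, 1 μL/min). Test compound or VPF was given i.v. at an equivalent 3 mg/kg VPF content. Brain accumulation was followed by whole-body NIRF imaging, with ex vivo NIRF imaging of GBM tissue at 6 h.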

GL261 tumor [4] = assay: Therapeutic efficacy in subcutaneous GL261 GBM model; type: in vivo, C57BL/6 mice; conditions: subcutaneous GL261, i.v. 3 mg/kg VPF equivalent, +L
intratumoral T cells = assay: Extracellular IFN-γ release from tumor-derived T cells; type: cell-based, mouse; conditions: n = 3
GL261 cells [5] = assay: Coculture assay, lysis of GL261 cells by T cells; type: cell-based, mouse; conditions: T cells treated 5 μmol/L 48 h, coculture 1 h, CCK-8, n = 3
Procedure, shortened: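 Intratumoral CD8+ T cells were isolated with CD8 microbeads from subcutaneous GL261 flank tumours in C57BL/6 mice and kept in RPMI1640 with 10% FBS at 37 °C, 5% CO2. They were stained with Far red CFSE and treated 48 h at 5 μmol/L. They were then cocultured 1 h with green CFSE-labelled GL261 cells. GL261 viability was measured by CCK-8.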

[6] = test system: intratumoral CD8+ T cells; assay: Exhaustion markers PD-1 and Tim3 in tumor-derived T cells; type: cell-based, mouse; conditions: for Tim3 expression (Tim3-positive cells) / PD-1 expression (PD-1-positive cells): 5 μmol/L, 48 h, n = 3, mean ± SD; for Tim3 expression (Tim3-positive cells): untreated 65.6 ± 4.84%; for PD-1 expression (PD-1-positive cells): untreated 69.6 ± 6.46%; for PD-1 and Tim3 levels: 24 h, no significant differences between the two groups
Cat D = assay: Enzyme cleavage, HPLC; type: in vitro ADME; conditions: pH 5.5 MES buffer, 37 °C, 10 μg/mL enzyme
Procedure, shortened: (§1)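 The self-assembled nanoparticle was incubated at 37 °C in pH 5.5 MES buffer with 10 μg/mL of a single protease: Cat B, Cat D, Cat E, Cat L, caspase-3 or MMP-9. Cat B was also tested in the presence of its irreversible inhibitor Z-FA-FMK. Parent conjugate and cleavage products were followed by HPLC.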

PTP1B = assay: In vitro PTP1B proteolysis; type: cell-based, mouse; conditions: IFN-γ-treated GL261 cells, Western blot
GL261 cells [7] = assay: Cytotoxicity, CCK-8; type: cell-based, mouse; conditions: GL261, 24 h, n = 5
Procedure, shortened: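 GL261 cells were exposed to test compound for 24 h, then incubated 20 min in medium containing 10% CCK-8. Absorbance was read at 450 nm. For the +L arm, the zero-concentration point is cells receiving laser without compound. n = 5.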

MMP-9 = assay: Enzyme cleavage, HPLC; type: in vitro ADME; conditions: pH 5.5 MES buffer, 37 °C, 10 μg/mL enzyme
Procedure, shortened: as §1

[8] = Drug loading capacity calculated from molecular weights; type: physicochemical
Procedure, shortened: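 Loading was calculated as (PROTAC MW 1411.59 + VPF MW 702.81) divided by the MW of the whole prodrug conjugate (2595.98). The cathepsin B-cleavable RRK peptide (464.61) is excluded from the numerator.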

Cat E = assay: Enzyme cleavage, HPLC; type: in vitro ADME; conditions: pH 5.5 MES buffer, 37 °C, 10 μg/mL enzyme
Procedure, shortened: as §1

Cat L = assay: Enzyme cleavage, HPLC; type: in vitro ADME; conditions: pH 5.5 MES buffer, 37 °C, 10 μg/mL enzyme
Procedure, shortened: as §1

caspase-3 = assay: Enzyme cleavage, HPLC; type: in vitro ADME; conditions: pH 5.5 MES buffer, 37 °C, 10 μg/mL enzyme
Procedure, shortened: as §1

[9] = Hydrodynamic size by dynamic light scattering; type: physicochemical; conditions: DLS, aqueous condition (saline, 1 mg/mL), mean ± SD, n = 5
Procedure, shortened: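 Nanoassemblies formed spontaneously in aqueous medium without carrier. They were dispersed at 1 mg/mL in saline and sized by dynamic light scattering (hydrodynamic diameter). Morphology was checked by TEM.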

Cat B = assay: Target enzyme-specific cleavage, HPLC; type: in vitro ADME; conditions: pH 5.5 MES buffer, 37 °C, 10 μg/mL Cat B
Procedure, shortened: as §1

[10] = absence of laser irradiation (-L)

Q: Which “intracellular ROS generation” value (GL261 cells [1]; [10]) does the source give for verteporfin [VPF, reference compound] here?
A: The value was “no ROS generation was detected”.

Q: And the “intracellular ROS generation” value (GL261 cells [1]; laser 40 mW 500 s (+L))?
A: The value was “nearly identical”.

Q: What about the “apoptosis rate of T cells within tumor tissues vs saline group” value (GL261 tumor [2]) of the same compound?
A: The value was “no significant differences”.

Q: What about the “time of peak accumulation in brain” value [3] of the same compound?
A: The value was 6 h.

Q: With VPF–KALAPYIPRRK–ertiprotafib [PNPTP1B] as the compound, how does the “intracellular ROS generation” value (GL261 cells [1]; [10]) read?
A: Its value is “no ROS generation was detected”.

Q: And the “intracellular ROS generation” value (GL261 cells [1]; laser 40 mW 500 s (+L))?
A: Its value is “nearly identical”.

Q: And the “time to complete regression in all mice” value (GL261 tumor [4])?
A: Its value is ≤ 8 days.

Q: What about the “extracellular release of IFN-γ” value (intratumoral T cells) of the same compound?
A: The value was “higher quantity”.

Q: And the “GL261 cell lysis by cocultured T cells” value (GL261 cells [5])?
A: The value was “significantly increased”.

Q: And the “Tim3 expression (Tim3-positive cells)” value [6]?
A: Its value is 30.2 ± 4.33%.

Q: And the “PD-1 expression (PD-1-positive cells)” value [6]?
A: The value was 42.47 ± 6.41%.

Q: And the “PD-1 and Tim3 levels” value [6]?
A: The value was “lower PD-1 and Tim3 levels compared to untreated cells”.

Q: What about the “stability with Cat D” value (Cat D) of the same compound?
A: Its value is “stable”.

Q: What about the “apoptosis rate of T cells within tumor tissues vs saline group” value (GL261 tumor [2]) of the same compound?
A: Its value is “no significant differences”.

Q: And the “increase in cytotoxic T cells in tumor tissues, (+L) relative to (-L) group” value (GL261 tumor [2]; CD45+CD3+CD8+, Day 3, n = 5)?
A: The value was 1.2 fold.

Q: And the “PTP1B and related downstream proteins (pERK, pAKT) levels” value (PTP1B; 5 μmol/L, 24 h)?
A: Its value is “fully restored to levels similar to those in IFN-γ-untreated cells”.

Q: And the cytotoxicity (GL261 cells [7]; CCK-8, with laser irradiation (+L))?
A: Its cytotoxicity is “even more potent tumor-killing effect”.

Q: What about the cytotoxicity (GL261 cells [7]; CCK-8, without laser (-L)) of the same compound?
A: The cytotoxicity was “significantly greater cytotoxicity than ertiprotafib”.

Q: And the “stability with MMP-9” value (MMP-9)?
A: The value was “stable”.

Q: What about the “drug loading capacity, PROTAC share” value [8] of the same compound?
A: The value was 54.4%.

Q: And the “drug loading capacity, VPF share” value [8]?
A: Its value is 34.2%.

Q: What about the “brain fluorescence intensity relative to VPF” value ([3]; orthotopic GL261, i.v. 3 mg/kg VPF equivalent, 6 h post-injection, NIRF, n = 3) of the same compound?
A: Its value is 2.16 fold.

Q: And the “time of peak accumulation in brain” value [3]?
A: The value was 6 h.

Q: And the “stability with Cat E” value (Cat E)?
A: The value was “stable”.

Q: What about the “stability with Cat L” value (Cat L) of the same compound?
A: Its value is “stable”.

Q: What about the “stability with caspase-3” value (caspase-3) of the same compound?
A: Its value is “stable”.

Q: And the “average diameter (hydrodynamic size)” value [9]?
A: The value was 87.79 ± 1.25 nm.

Q: And the “time to complete cleavage into PROTAC and VPF–K” value (Cat B)?
A: The value was ≤ 1 h.

Q: With Cc1cc(-c2c3ccccc3c(Br)c3sc(C)c(C)c23)cc(C)c1O[C@H](Cc1ccccc1)C(=O)O [ertiprotafib, reference compound] as the compound, how does the “Tim3 expression (Tim3-positive cells)” value [6] read?
A: The value was 47.53 ± 3.11%.

Q: What about the “PD-1 expression (PD-1-positive cells)” value [6] of the same compound?
A: Its value is 57.43 ± 5.29%.

Q: What about the “PD-1 and Tim3 levels” value [6] of the same compound?
A: The value was “lower PD-1 and Tim3 levels compared to untreated cells”.

Q: And the PTP1B levels (PTP1B; pERK and pAKT decreased)?
A: Its PTP1B levels is “no changes in PTP1B levels”.

Q: And the cytotoxicity (GL261 cells [7]; CCK-8, without laser (-L))?
A: Its cytotoxicity is “minimum GBM cell death”.
